Results on one compound are retold here after ChEMBL document CHEMBL1127556, “Synthesis and topical antiinflammatory and antiallergic activities of antioxidant o-aminophenol derivatives” (J Med Chem, 1994).

Series [1] relates to Mus musculus. Description: Evaluated for its inhibitory effects on 12-O-tetradecanoylphorbol-13-acetate (TPA) -induced edema in mouse ear at a dose of 100 ug/site. The format is functional. The gist of the method: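 Male ICR mice, 30–40 g, 10–15 per group. Test compound applied in 25 μL acetone/pyridine/water 97:2:1 containing TPA (200 μg/mL) to the inner surface of one ear. Killed with CO2 5 h later; 6-mm ear punch weighed wet for edema. ED50 taken from three-point dose titration curves.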

In series [2] the test system is Mus musculus. Put plainly: Inhibitory effects on arachidonic acid (AA) induced mouse ear edema at a dose of 100 ug/ear. The format is functional. The method, boiled down:
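Male ICR mice (30–40 g, 10–15 per group). Compound in 25 μL acetone/pyridine/water 97:2:1 with arachidonic acid (50 mg/mL) applied to inner surface of one ear. After 1 h, CO2 sacrifice, 6-mm disk punched, edema measured as change in wet weight versus controls.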

The species named for series [3] is Mus musculus. Description: Inhibitory effects on delayed type hypersensitive reaction in mouse ears at a dose of 300 ug/site. The format is functional. The method, boiled down: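 ICR mice, 10 or 12 per group, sensitized by abdominal swabbing with 0.1 mL antigen in acetone (7% picryl chloride or 1% OXA). DTH response assessed in mouse ears.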
For series [4], the species on record is Oryctolagus cuniculus. Put plainly: Compound was evaluated for primary irritation test by applying at the intact site and the average score was reported. Number of animals tested =6. The conditions noted are these: rabbit, in vivo, topical_or_ocular. It is filed as toxicity, organism-based. The gist of the method:
(§1)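 Rabbit backs shaved and depilated; 0.5 g compound applied to four sites (two intact, two abraded) under gauze for 24 h. Sites examined grossly 24 and 72 h after removing covering; scored by Draize method.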

The species entered for series [5] is Oryctolagus cuniculus. Put plainly: Compound was evaluated for primary irritation test by applying at the abraded site and the average score was reported. Number of animals tested =6. It is filed as toxicity, organism-based. Conditions: rabbit, in vivo, topical_or_ocular. The gist of the method: as §1
Series [6] is filed under the species Rattus norvegicus. Put plainly: Evaluated for its antioxidative effect using the thiobarbituric acid (TBA) method in rat. It is filed as functional. The method, boiled down: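 Test sample in 67 mM phosphate buffer pH 7.4 mixed with 10% male Wistar rat (300–400 g) forebrain homogenate. Shaken 1 h at 37 °C, deproteinated with 20% TCA. Supernatant heated 10 min at 100 °C with 1.2% thiobarbiturate; absorbance read at 532 nm.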

For series [7], the species on record is Rattus norvegicus. Description: Inhibitory effects on passive cutaneous anaphylaxis in rats at a dose of 1 mg/site. It is filed as functional. The method, boiled down:
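Male SD rats, eight per group, sensitized intradermally at two dorsal sites with 0.05 mL anti-ovalbumin rat IgE serum diluted 1:8 in 0.9% saline. Compound applied topically to those sites 5 h before iv challenge 48 h later with 2 mg ovalbumin plus 5 mg Evans blue in 1 mL. Extravasated dye measured 30 min later; percent inhibition versus control group.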

≈ marks a conversion by molar mass, not a printed value.

For orientation: Inhibition means the relative decrease from the control value, in per cent. One may read the IC50 as the concentration needed to halve the response being measured. On to `Cc1ccc(O)c(NCCCN2CCC(C(O)(c3ccccc3)c3ccccc3)CC2)c1`, for which the Inhibition in the series on Mus musculus [1] stood at 89%; in the series with Mus musculus [2], 61.5%; in the series listed under Mus musculus [3], 77%; in the series listed under Rattus norvegicus [7], 36.8%. Moreover, the Average score in the series listed under Oryctolagus cuniculus [4] and in the series listed under Oryctolagus cuniculus [5] was 0 throughout. This compound also had an IC50 in the series listed under Rattus norvegicus [6] of 0.029 µg/mL (≈ 0.0673 µM).
